Screens from PubChem BioAssay.
KDM4C inh: inhibitors of human demethylase GASC-1 KDM4C; 0.15% of 96,000 active; GST-KDM4C 2-372, H3K9me3 peptide, LANCE TR-FRET; inhibition, % at 12.5 µM; Q9H3R0;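 active = mean replicate inhibition above about 25%, with at least 55% of replicates also reaching it, limit read from the data, passing the limit was not always enough; inconclusive = only one of those two conditions met; inactive = neither condition met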
Target sequence (Q9H3R0 2-372 limits assumed): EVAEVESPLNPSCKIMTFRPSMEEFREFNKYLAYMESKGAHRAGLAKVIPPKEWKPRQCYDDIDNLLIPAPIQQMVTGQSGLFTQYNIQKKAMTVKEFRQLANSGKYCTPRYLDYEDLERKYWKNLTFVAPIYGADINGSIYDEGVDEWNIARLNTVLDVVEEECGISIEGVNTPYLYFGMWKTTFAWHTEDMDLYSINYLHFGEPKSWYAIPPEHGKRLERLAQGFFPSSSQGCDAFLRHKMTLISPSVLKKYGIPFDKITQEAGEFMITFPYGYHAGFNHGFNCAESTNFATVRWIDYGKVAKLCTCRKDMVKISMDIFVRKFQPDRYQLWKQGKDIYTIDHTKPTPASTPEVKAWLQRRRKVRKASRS
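Assay system: GST-GASC-1 enzyme fragment 2-372 | Amount: 10 nM enzyme | Medium: HEPES buffer, pH 7.5, plus ascorbate | Reagent: H3K9me3 peptide substrate, Fe(II), 2-oxoglutarate | Doses: Single-point compound screen | Incubation: 30 min demethylation and 1 h detection at room temperature | Measured by: LANCE TR-FRET, excitation 340 nm, emissions 618 and 671 nm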
IDH1 mut inh: inhibitors of human IDH1 R132H; O75874; inhibition, % at 10 µM; IDH1 R132H reductase, diaphorase/resazurin fluorescence, 60 min; 0.18% of 70,000 active; in the data active = inhibition above about 34%; inconclusive = no clear call, values can overlap the other calls; inactive = below about 11%;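 note: 0% = DMSO and 100% = no enzyme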
T cruzi growth-1: blocks T. cruzi growth in NIH3T3 culture | T. cruzi beta-gal in NIH3T3, GalScreen luminescence, 90 h | inhibition, % at 8.34 µM | 5.9% of 77,000 active;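 active = mean inhibition above about 93%, with at least 55% of replicates each passing it, limit read from the data, passing the limit was not always enough; inconclusive = only one of those two conditions holds; inactive = neither condition holds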
T cruzi growth-2: inhibitors of T. cruzi proliferation. shares compounds with T cruzi growth-1. T. cruzi beta-gal in NIH3T3, GalScreen luminescence, 90 h. inhibition, % at 8.35 µM. 72% of 5,600 active. AID 651739;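 active = mean replicate inhibition above about 95% and at least 55% of replicates individually reaching it, limit read from the data; inconclusive = only one of the two criteria is met; inactive = neither criterion is met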
T cruzi growth-3: blocks T. cruzi growth in NIH3T3 host cells; shares compounds with T cruzi growth-1; T. cruzi beta-gal in NIH3T3, GalScreen luminescence, 90 h; inhibition, % at 2.09 µM; 21% of 5,600 active; AID 651740;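 active = mean inhibition above about 95%, with at least 55% of replicates also reaching it, limit read from the data; inconclusive = meets just one of the two conditions; inactive = meets neither condition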;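 note: plate controls were neutral control median for no effect and positive control median for full effect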
3T3 cytotox: kills mouse NIH/3T3 fibroblasts | shares compounds with T cruzi growth-1 | NIH/3T3 viability, CellTiter-Glo ATP luminescence, 90 h | cytotoxicity (signal decrease), % at 8.35 µM | 14% of 5,600 active | AID 651742;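 active = mean signal decrease across replicates above about 35% based on untreated-well scatter, with enough replicates individually passing, limit read from the data; inconclusive = no rule stated though some were filed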;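 note: 0% = median of neutral control wells and 100% = median of positive control wells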
3T3 cytotox 2: cytotoxicity in mouse NIH/3T3 fibroblasts. NIH/3T3 viability, CellTiter-Glo ATP luminescence, 90 h. shares compounds with T cruzi growth-1. inhibition, % at 24.9 µM. 56% of 5,600 active;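 active = mean loss of cell viability signal at or above a set limit, and enough replicates individually reaching it; inconclusive = meets only the mean limit or only the replicate share; inactive = meets neither condition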;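 note: 0% = median of neutral control wells and 100% = median of positive control wells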
* = called active by the depositor; ? = inconclusive; . = not tested or not shown. The sample as a whole holds a higher share of hits than the screen did.

SMILES | KDM4C inh | IDH1 mut inh | T cruzi growth-1 | T cruzi growth-2 | T cruzi growth-3 | 3T3 cytotox | 3T3 cytotox 2
N#C[C@H]1[C@@H](c2ccc(C3=CCCCC3)cc2)[C@H](CO)N1C(=O)NC1CCCCC1 | 1.8 | . | 99.9* | 104.8* | 83.0 | 40.7* | 54.0*
C[C@@H]1CCCCO[C@H](CN(C)C(=O)Nc2ccc(F)cc2)[C@@H](C)CN([C@@H](C)CO)C(=O)c2cc(NC(=O)Nc3ccc(C(F)(F)F)cc3)ccc2O1 | -2.5 | . | 89.0 | . | . | . | .
CCc1c(O)nc(SC(C)C(=O)Nc2cccc(Cl)c2)[nH]c1=O (centres undefined) | . | 1.5 | . | . | . | . | .
CCOC(=O)C1CCCN(S(=O)(=O)c2ccc(Cl)c(Cl)c2OC)C1 (centres undefined) | . | -0.4 | . | . | . | . | .
Oc1ccc([C@@H]2Oc3cc(O)cc(O)c3C[C@@H]2O)cc1 | . | -0.9 | . | . | . | . | .
O=C(C[C@H]1CC[C@H](NS(=O)(=O)c2ccc(F)cc2)[C@@H](CO)O1)NC1CCC1 | 8.6 | -0.3 | -21.4 | . | . | . | .
C[C@@H]1CN([C@H](C)CO)S(=O)(=O)c2ccc(/C=C/c3ccccc3)cc2O[C@@H]1CN(C)C(=O)Nc1cc(F)ccc1F | -0.3 | -3.3 | . | . | . | . | .
Cc1ccc(-c2nc3cc(Cl)cc(Cl)c3o2)cc1NC(=O)COc1ccc([N+](=O)[O-])cc1 | . | 0.4 | . | . | . | . | .
O=C(NC[C@@H]1N[C@@H](CO)[C@H]1c1ccc(C2=CCCC2)cc1)c1ccccc1 | -2.4 | . | 39.8 | . | . | . | .
Cc1ccc(S(=O)(=O)NCCN2CCOCC2)cc1-c1nnc2c3ccccc3c(C)nn12 | . | 0.3 | . | . | . | . | .
O=C(CSc1nnc(-c2ccc(Br)cc2)o1)Nc1ccccc1Cl | . | 0.5 | . | . | . | . | .
CCC(=O)N1CCN(c2ccc(Cl)cc2NC(=O)COc2ccc(Br)cc2)CC1 | . | 0.4 | . | . | . | . | .
Cc1ccc(S(=O)(=O)Nc2ccc3c(c2)C(=O)N([C@H](C)CO)C[C@@H](C)[C@H](CN(C)S(=O)(=O)c2ccc(F)cc2)OCCCC[C@H](C)O3)cc1 | 4.4 | 0.0 | . | . | . | . | .
C[C@@H]1CN([C@@H](C)CO)C(=O)c2cc(NC(=O)Nc3ccc(F)cc3)ccc2O[C@@H](C)CCCCO[C@@H]1CN(C)CC1CCCCC1 | -0.1 | 0.0 | 116.6* | 99.4* | 42.7 | ? | 102.7*
COc1ccc(-n2c(/C=C/N(C)C)c([N+](=O)[O-])c3ccc(OC(C)=O)c(COC(C)=O)c32)cc1 | . | 3.6 | . | . | . | . | .
C[C@@H](O)C#Cc1ccc([C@H]2[C@@H](CO)N3CCCCN(C(=O)c4cccc(F)c4)C[C@@H]23)cc1 | -0.8 | . | 99.7* | 87.7 | 60.3 | 2.1 | 22.1
CC(C)CC#Cc1ccc2c(c1)O[C@@H](CN(C)S(=O)(=O)c1cccc(F)c1)[C@@H](C)CN([C@@H](C)CO)S2(=O)=O | . | 3.3 | 120.9* | 90.6 | 112.1* | 25.9 | 105.0*
O=C(C[C@@H]1CC[C@H]2[C@@H](COC[C@@H](O)CN2Cc2ccccc2F)O1)N[C@H]1CCN(Cc2ccccc2)C1 | -1.4 | . | 31.9 | . | . | . | .
COCC#Cc1ccc2c(c1)O[C@@H](CN(C)CC1CCCC1)[C@H](C)CN([C@H](C)CO)S2(=O)=O | 4.1 | -2.2 | 109.6* | 97.9* | 46.6 | 44.2* | 103.8*
C[C@@H]1CN([C@@H](C)CO)C(=O)c2cc(NC(=O)c3ccncc3)ccc2O[C@@H](C)CCCCO[C@@H]1CN(C)Cc1ccc2c(c1)OCO2 | -0.3 | . | 28.9 | . | . | . | .
Cc1ccc(S(=O)(=O)Nc2ccc3c(c2)C(=O)N([C@@H](C)CO)C[C@@H](C)[C@H](CN(C)S(=O)(=O)c2ccc(C)cc2)OCCCC[C@@H](C)O3)cc1 | -0.2 | 2.0 | 101.5* | 102.0* | ? | 0.4 | 12.8
COc1ccccc1-c1ccc2c(c1)O[C@@H](CN(C)C(C)=O)[C@@H](C)CN([C@H](C)CO)S2(=O)=O | 1.3 | 0.0 | 19.5 | . | . | . | .
Cc1ccc(C(C)C)c(OCC(=O)Nc2cccc3nsnc23)c1 | . | 0.1 | . | . | . | . | .
COCC(=O)N1CCCCN2[C@@H](CO)[C@@H](c3ccc(-c4ccc(C)cc4)cc3)[C@@H]2C1 | 0.4 | . | 106.7* | 74.7 | 75.2 | -10.7 | 26.2*
O=C(NC=Nc1cccnc1)c1cccc(COCC(F)(F)F)c1 | . | -1.0 | . | . | . | . | .
C[C@H](CO)N1C[C@H](C)[C@H](CN(C)C(=O)Nc2ccc(F)cc2)Oc2cc(-c3cccc(C(=O)N(C)C)c3)ccc2S1(=O)=O | -0.7 | -0.1 | 17.6 | . | . | . | .
COc1ccccc1CNC(=O)C[C@@H]1CC[C@@H]2[C@H](COC[C@@H](O)CN2Cc2cccc(-c3ccncc3)c2)O1 | 5.3 | . | 91.7 | . | . | . | .
Cc1cc(OCC(=O)Nc2cccnc2)cc(C)c1Cl | . | -0.1 | . | . | . | . | .
COc1ccc(NC(=O)CN(c2ccccc2Cl)S(C)(=O)=O)c(OC)c1 | . | 0.1 | . | . | . | . | .
